High-throughput results: PubChem, several laboratories
This is a sample that favours compounds with a hit; in the whole collection about 1.5% have one here.
GalR3 antagonist: antagonists of human GalR3 | HEK293 GalR3-CNG cAMP membrane potential fluorescence; galR3 body fused to GalR1 C-terminus | inhibition, % at 3 µM | 360,000 tested, 0.44% active | AID 651719;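 active = inhibition above the screen-wide average plus 3 SD, cut at about 13% in these data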;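 note: forskolin and galanin both at EC90 stimulate the cells; cAMP rise reported by CNG channel membrane potential dye signal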
Target sequence (O60755 1-299 limits assumed): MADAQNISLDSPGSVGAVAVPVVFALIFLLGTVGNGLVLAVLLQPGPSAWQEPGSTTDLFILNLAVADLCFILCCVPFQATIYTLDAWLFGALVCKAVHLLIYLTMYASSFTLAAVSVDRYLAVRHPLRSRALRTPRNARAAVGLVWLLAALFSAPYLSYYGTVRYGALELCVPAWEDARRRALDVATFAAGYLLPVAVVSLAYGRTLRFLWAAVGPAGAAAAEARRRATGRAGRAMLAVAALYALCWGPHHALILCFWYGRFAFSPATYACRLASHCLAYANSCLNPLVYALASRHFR
NR2E3 ag-1: activates human photoreceptor nuclear receptor NR2E3; GST-NR2E3/biotin-RetCOR TR-FRET, 1536-well; inhibition of corepressor binding, % at 4.78 µM; 320,000 tested, 0.12% active; AID 2300;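 active = percent inhibition above the cutoff of mean plus 3 SD of all tested compounds, set per screening campaign, cut at about 20% in these data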
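Material: NR2E3–RetCOR corepressor complex / Incubation: Compound–protein incubation for 5 h at 4 °C / Dosing: compound at 4.8 µM, single dose / Detection: time-resolved FRET / Benchmarks: high control biotin, low control 0.6% DMSO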
Jurkat NFkB inh: lowers PMA/ionomycin-induced NF-kB signal in Jurkat cells; PMA/ionomycin-induced NF-kB luciferase reporter, luminescence; 330,000 tested, 0.53% active; inhibition, % at 4 µM; in the data active = inhibition above about 50%
NR2E3 ag-2: activates human NR2E3 receptor; Q9Y5X4; CHO-S Gal4-NCOR/VP16-NR2E3 two-hybrid, luciferase; 360,000 tested, 0.35% active; inhibition of corepressor binding, % at 3.98 µM;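 active = inhibition above the mean of all tested compounds plus 3 SD, cut at about 70% in these data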;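 note: higher means lower luciferase signal from less NR2E3 corepressor binding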
JMJD2C inh: human JMJD2C demethylase inhibition. GST-JMJD2C(1-420) H3K9me3 demethylation, DELFIA europium. AID 2099. inhibition, % at 2.35 µM. 330,000 tested, 0.069% active;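 active = more than half of a compound's replicate wells show inhibition beyond 50%, single wells judged on their own value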;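 note: signal counts dimethyl H3K9 product captured on neutravidin plate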
Target sequence (Q9H3R0 1-420 limits assumed): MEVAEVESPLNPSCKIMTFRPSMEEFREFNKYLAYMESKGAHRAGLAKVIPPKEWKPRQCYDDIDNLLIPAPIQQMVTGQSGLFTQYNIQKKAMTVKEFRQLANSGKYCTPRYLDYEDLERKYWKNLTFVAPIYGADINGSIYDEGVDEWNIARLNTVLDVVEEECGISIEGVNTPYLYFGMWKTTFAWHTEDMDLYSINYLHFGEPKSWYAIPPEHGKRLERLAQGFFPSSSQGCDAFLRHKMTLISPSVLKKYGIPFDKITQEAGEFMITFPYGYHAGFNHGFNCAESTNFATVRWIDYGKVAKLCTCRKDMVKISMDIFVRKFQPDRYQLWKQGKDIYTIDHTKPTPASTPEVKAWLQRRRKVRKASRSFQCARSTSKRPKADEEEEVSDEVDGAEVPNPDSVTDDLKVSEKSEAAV
697 NFkB inh: lowers PMA/ionomycin-induced NF-kB signal in 697 B cells; 330,000 tested, 0.33% active; inhibition, % at 4 µM; AID 435022; 697 B-cell NF-kB luciferase reporter, 16 h; in the data active = inhibition above about 35%
NR2E3 ag conf: confirmation of human NR2E3 agonists; shares compounds with NR2E3 ag-2; CHO-S mammalian two-hybrid NR2E3-NCOR, luciferase luminescence; AID 624378; 2,300 tested, 51% active; inhibition, % at 3.98 µM;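 active = average inhibition above a cutoff equal to the mean inhibition of all tested compounds plus one SD, cut at about 70% in these data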
GAL4-VP16 luc: counter-screen for NR2E3 agonists: GAL4-VP16 reporter inhibitors; shares compounds with NR2E3 ag-2; CHO-S GAL4-VP16 luciferase reporter, luminescence; inhibition, % at 3.98 µM; 2,300 tested, 29% active; AID 624379;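 active = mean inhibition above a cutoff equal to the average over all tested compounds plus one standard deviation, cut at about 70% in these data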;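 note: luciferase from a UAS reporter driven by GAL4-VP16 transactivation; higher means less reporter light so more repression of VP16 activity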
Each line names hits and unclear results; the compound was inactive in the other large screens (follow-up assays come after a bar, where shown).

CC(Oc1ccccc1)c1ccnc2nc(N3CCOCC3)nn12 (configuration not stated)	none
Cc1cccc(-[n+]2c(C)cc(C)c3c(=O)[nH]c(=O)[nH]c32)c1	none
Nc1[nH]c(C(=O)c2ccccc2)c(-c2ccc3ccccc3c2)c1C(=O)NCc1ccc(-c2ccccc2)cc1	none (no result: NR2E3 ag-1, Jurkat NFkB inh, NR2E3 ag-2, JMJD2C inh, 697 NFkB inh)
CN=C(C)/C(C(=O)OC)=C(/O)c1ccc(Cl)cc1Cl	none
O=C1Cc2c([nH]c3ccc([N+](=O)[O-])cc23)-c2ccccc2N1	NR2E3 ag-2 85 (no result: NR2E3 ag-1, Jurkat NFkB inh, JMJD2C inh, 697 NFkB inh) | NR2E3 ag conf 97 | GAL4-VP16 luc 71
CC(Oc1ccc(Cl)cc1Cl)c1nc(-c2ccc(NC(=O)c3cccnc3)cc2)no1 (configuration not stated)	none
C=CCC1CCCC(=O)N2CC[C@H](O)C12 (some centres not stated)	none
CC(=O)N1CCc2cc(S(=O)(=O)NCc3ccc(C)cc3)ccc21	none | NR2E3 ag conf inactive | GAL4-VP16 luc inactive
O=C(CN1C(=O)c2ccccc2S1(=O)=O)c1ccccc1F	none
CCCCC(=O)N(C)c1c(C)nc2ccc(C(=O)N3CCN(c4ccccc4)CC3)cn12	none (no result: NR2E3 ag-1, Jurkat NFkB inh, JMJD2C inh, 697 NFkB inh)
COc1cc2c(cc1OC)[C@@H](NC(=O)c1ccncc1)[C@H](C)[C@H]2c1ccccc1	none (no result: NR2E3 ag-1, Jurkat NFkB inh, NR2E3 ag-2, JMJD2C inh, 697 NFkB inh)
Cc1ccc(CNS(=O)(=O)c2ccc3c(c2)CCN3C(=O)C2CCC2)cc1	none
O=C(COc1ccccc1O)NNc1ccccc1	none | NR2E3 ag conf inactive | GAL4-VP16 luc inactive
Cc1ccnc(NC(=S)N2CCN(c3cccc(C(F)(F)F)c3)CC2)c1	NR2E3 ag-2 84 | NR2E3 ag conf 91 | GAL4-VP16 luc inactive
O=C(CNC(=O)c1cccc(-n2cccc2)c1)Nc1ccccc1Br	none (no result: NR2E3 ag-1, Jurkat NFkB inh, JMJD2C inh, 697 NFkB inh)
O=C(CC(Nc1ccc(Cl)cc1Cl)C(=O)O)c1ccccc1 (configuration not stated)	none | NR2E3 ag conf inactive | GAL4-VP16 luc inactive
Cc1ccccc1OCC(=O)N1N=C(C(F)(F)F)CC1(O)C(C)(C)C (configuration not stated)	none
COc1ccc(C2=NN3C(C2)c2ccccc2OC3c2cccs2)cc1 (configuration not stated)	none
COCCn1c(C)cc(C(=O)CSc2cc(C)c3ccccc3n2)c1C	none
Cc1ccc(OCc2cc(C(=O)NC3CCCCC3)no2)cn1	NR2E3 ag-2 83 | NR2E3 ag conf inactive | GAL4-VP16 luc inactive
COc1ccc(C(=O)c2c(C(F)(F)F)oc3c2C(=O)c2ccccc2C3=O)cc1OC	NR2E3 ag-2 88.6 | NR2E3 ag conf 99.8 | GAL4-VP16 luc inactive
CC(C)(C)OC(=O)N1Cc2ccccc2C[C@H]1C(=O)NCC(=O)Nc1ccc2c(c1)OCCO2	none | NR2E3 ag conf inactive | GAL4-VP16 luc inactive
COc1cccc(C(C)(O)c2nc(-c3cc4ccccc4o3)cs2)c1 (configuration not stated)	NR2E3 ag-2 79 (no result: NR2E3 ag-1, Jurkat NFkB inh, JMJD2C inh, 697 NFkB inh) | NR2E3 ag conf 93 | GAL4-VP16 luc 72
CC(=O)Oc1ccccc1/C=C/c1nc2ccccc2c(=O)o1	none
CCC1=C(CC2NCCc3ccccc32)CC2c3cc(OC)c(OC)cc3CCN2C1 (configuration not stated)	NR2E3 ag-2 97 (no result: NR2E3 ag-1, Jurkat NFkB inh, JMJD2C inh, 697 NFkB inh) | NR2E3 ag conf 90 | GAL4-VP16 luc 87
O=C(Nc1ccc2c(c1)OCCO2)c1ccc(Cl)c([N+](=O)[O-])c1	none
CCOc1ccc(Br)cc1S(=O)(=O)Nc1ccccc1N1CCOCC1	none
Cc1ccc(Nc2c(-c3ccccn3)nc3cccc(C)n23)cc1	NR2E3 ag-2 96 | NR2E3 ag conf 97 | GAL4-VP16 luc 83
CCc1ccc(CNC(=O)c2cc3c(C)nc4ccccc4c3o2)cc1	NR2E3 ag-2 93.6 (no result: GalR3 antagonist) | NR2E3 ag conf 95.2 | GAL4-VP16 luc 86.5
N#Cc1ccc(-c2nc3c4ccccc4ccn3c2Cc2cccc(Cl)c2)cc1	none (no result: NR2E3 ag-1, Jurkat NFkB inh, JMJD2C inh, 697 NFkB inh)
O=C(Cc1ccc(-c2ccccc2)cc1)NNC(=S)NCc1ccco1	none | NR2E3 ag conf 88.6 | GAL4-VP16 luc inactive
COc1cc(NC(=O)CCc2c(C)nc3nc(C)nn3c2C)cc(OC)c1	none
CN(C)c1ccc(C=Cc2ccnc3ccccc23)cc1N	none (no result: NR2E3 ag-1, Jurkat NFkB inh, JMJD2C inh, 697 NFkB inh) | NR2E3 ag conf inactive | GAL4-VP16 luc inactive
COc1ccc(OC)c(C2C=C(C34CC5CC(CC(C5)C3)C4)NC(=S)N2)c1 (configuration not stated)	none | NR2E3 ag conf inactive | GAL4-VP16 luc inactive
CCCCN(C(=O)c1ccc(C)c(S(=O)(=O)N2CCOCC2)c1)c1c(N)n(CCCC)c(=O)[nH]c1=O	none
O=S(=O)(c1ccc2c(c1)C(O)c1ccccc1CC2)C(F)(F)F (configuration not stated)	none | NR2E3 ag conf inactive | GAL4-VP16 luc inactive
CN1C2=CC=CC=CC2=[N+](C)C12C=CC(=[N+]([O-])[O-])C=C2[N+](=O)[O-] (configuration not stated)	none
COCC1CCN(C(=O)c2cc(COc3ccc4ncccc4c3)on2)CC1	none | NR2E3 ag conf 91 | GAL4-VP16 luc 75
COc1cccc(C(C)(O)c2nc(-c3ccc(F)c(Cl)c3)cs2)c1 (configuration not stated)	none (no result: NR2E3 ag-1, Jurkat NFkB inh, JMJD2C inh, 697 NFkB inh)
Cc1nc(N)sc1-c1csc(Nc2ccccn2)n1	none (no result: NR2E3 ag-1, Jurkat NFkB inh, 697 NFkB inh)
Cc1ccc(-c2cnc(C(O)c3ccc(Cl)c(F)c3)[nH]2)cc1 (configuration not stated)	none (no result: GalR3 antagonist, NR2E3 ag-1, Jurkat NFkB inh, JMJD2C inh, 697 NFkB inh) | NR2E3 ag conf inactive | GAL4-VP16 luc inactive
CCOc1ccc(CN(C)Cc2cc(=O)oc3c(C)c(C)ccc23)cc1OC	NR2E3 ag-2 86 (no result: NR2E3 ag-1, Jurkat NFkB inh, JMJD2C inh, 697 NFkB inh) | NR2E3 ag conf 88 | GAL4-VP16 luc 81
COc1cnc(-c2ccccn2)nc1Sc1ccc(F)cc1	none | NR2E3 ag conf inactive | GAL4-VP16 luc inactive
O=C(Cc1cccs1)NNC(=S)NCc1ccco1	none
CC(=O)Nc1ccc(S(=O)(=O)c2ccnc3cc(Cl)ccc23)cc1	none (no result: NR2E3 ag-1, Jurkat NFkB inh, JMJD2C inh, 697 NFkB inh)
CC(C)(C)C(=O)Nc1ccccc1N1CCN(c2ccc(F)cc2)CC1	none
Cn1cnnc1SCC(=O)Nc1sc2c(c1C#N)CCCCC2	none
CCOC(=O)Cc1csc(NC(=O)c2cc3ccccc3o2)n1	none
Cc1ccccc1Oc1cc(-n2ncc(Cl)c(Cl)c2=O)ncn1	none (no result: Jurkat NFkB inh, 697 NFkB inh) | NR2E3 ag conf inactive | GAL4-VP16 luc inactive
COc1ccc(-n2cnnc2SCC(=O)Nc2cc(C(C)(C)C)nn2-c2ccccc2)cc1	none | NR2E3 ag conf inactive | GAL4-VP16 luc inactive
CC(=O)c1ccc(S(=O)(=O)Nc2ccc(-c3ccc4nnc(C)n4n3)cc2)cc1	none
